Measurements as given in publication PMC5114172 (Journal of applied toxicology : JAT, 2016).

Legend:
Format in all cases: cell-based, human
NK cells = assay: Cell viability, trypan blue exclusion
PBMCs = assay: Cell viability, trypan blue exclusion; settings: for Percent Viable Cells / decrease in viability: PBMCs
Granulocytes [1] = assay: Cell viability, trypan blue exclusion; settings: for Percent Viable Cells: Granulocytes
Granulocytes [2] = assay: IL-1β secretion assay
In short: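 NK cells, MD-PBMCs, PBMCs or granulocytes (1.5 million/mL) or PBMC+granulocytes (0.75 million/mL each), per donor, exposed 24 h, 48 h or 6 days to 0.05–5 μM test compound diluted from DMSO stock, with DMSO controls. Supernatants kept at −70 °C. IL-1β by sandwich ELISA: HRP detection antibody, acid-stopped substrate, A450 against standards. Detection limit 3 pg/mL; triplicates; ANOVA then t test versus control, p<0.05.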

MD-PBMCs = assay: IL-1β secretion; settings: donor F240, 24 h

CCC[CH2][Sn][CH2]CCC [DBT, Dibutyltin]
Percent Viable Cells (NK cells; 24 h, 0.05 μM DBT): 97±3%
Percent Viable Cells (NK cells; 24 h, 0.1 μM DBT): 98±2%
Percent Viable Cells (NK cells; 24 h, 0.25 μM DBT): 98±1%
Percent Viable Cells (NK cells; 24 h, 0.5 μM DBT): 95±4%
Percent Viable Cells (NK cells; 24 h, 1 μM DBT): 92±5%
Percent Viable Cells (NK cells; 24 h, 2.5 μM DBT): 88±1%
Percent Viable Cells (NK cells; 24 h, 5 μM DBT): 80±7%
average decrease in viability (NK cells; 24 h, 5 μM DBT): 13%
effect on viability compared to the control (NK cells; 24 h, 0.05–1 μM DBT): no effect
decrease in NK cell viability (NK cells; 24 h, 2.5 and 5 μM DBT): about 10%
Percent Viable Cells (NK cells; 48 h, 0.05 μM DBT): 97±0%
Percent Viable Cells (NK cells; 48 h, 0.1 μM DBT): 96±1%
Percent Viable Cells (NK cells; 48 h, 0.25 μM DBT): 93±0 %
Percent Viable Cells (NK cells; 48 h, 0.5 μM DBT): 90±1 %
Percent Viable Cells (NK cells; 48 h, 1 μM DBT): 79±12%
Percent Viable Cells (NK cells; 48 h, 2.5 μM DBT): 61±6 %
Percent Viable Cells (NK cells; 48 h, 5 μM DBT): 64±8 %
reductions in viability (NK cells; 48 h, 2.5 and 5 μM DBT): around 35%
Percent Viable Cells (NK cells; 6 day, 0.05 μM DBT): 75±8%
Percent Viable Cells (NK cells; 6 day, 0.1 μM DBT): 78±7%
Percent Viable Cells (NK cells; 6 day, 0.25 μM DBT): 74±9%
Percent Viable Cells (NK cells; 6 day, 0.5 μM DBT): 68±9%
Percent Viable Cells (NK cells; 6 day, 1 μM DBT): 69±3%
Percent Viable Cells (NK cells; 6 day, 2.5 μM DBT): 58±7%
Percent Viable Cells (NK cells; 6 day, 5 μM DBT): 49±19%
change in viability compared to the control (NK cells; 6 days, 0.05–1 μM DBT): no change
average decrease in viability (PBMCs; PBMC, 24 h, 5 μM DBT): 31%
Percent Viable Cells (PBMCs; 24 h, 0.05 μM DBT): 96±4%
Percent Viable Cells (PBMCs; 24 h, 0.1 μM DBT): 97±3%
Percent Viable Cells (PBMCs; 24 h, 0.25 μM DBT): 96±3%
Percent Viable Cells (PBMCs; 24 h, 0.5 μM DBT): 95±3%
Percent Viable Cells (PBMCs; 24 h, 1 μM DBT): 86±7%
Percent Viable Cells (PBMCs; 24 h, 2.5 μM DBT): 69±10 %
Percent Viable Cells (PBMCs; 24 h, 5 μM DBT): 65±8 %
decrease in viability (PBMCs; 24 h, 2.5 and 5 μM DBT): 25%
Percent Viable Cells (PBMCs; 48 h, 0.05 μM DBT): 93±3%
Percent Viable Cells (PBMCs; 48 h, 0.1 μM DBT): 94±4%
Percent Viable Cells (PBMCs; 48 h, 0.25 μM DBT): 94±4%
Percent Viable Cells (PBMCs; 48 h, 0.5 μM DBT): 91±8%
Percent Viable Cells (PBMCs; 48 h, 1 μM DBT): 74±16%
Percent Viable Cells (PBMCs; 48 h, 2.5 μM DBT): 56±13 %
decrease in viability (PBMCs; 48 h, 2.5 μM DBT): 38%
Percent Viable Cells (PBMCs; 48 h, 5 μM DBT): 56±8 %
decrease in viability (PBMCs; 48 h, 5 μM DBT): 35%
Percent Viable Cells (PBMCs; 6 day, 0.05 μM DBT): 68±45%
Percent Viable Cells (PBMCs; 6 day, 0.1 μM DBT): 87±11%
Percent Viable Cells (PBMCs; 6 day, 0.25 μM DBT): 69±33%
Percent Viable Cells (PBMCs; 6 day, 0.5 μM DBT): 68±13%
Percent Viable Cells (PBMCs; 6 day, 1 μM DBT): 43±12%
Percent Viable Cells (PBMCs; 6 day, 2.5 μM DBT): 36±25%
Percent Viable Cells (PBMCs; 6 day, 5 μM DBT): 42±15%
Percent Viable Cells (Granulocytes [1]; 24 h, 0.05 μM DBT): 90±8%
Percent Viable Cells (Granulocytes [1]; 24 h, 0.1 μM DBT): 92±5%
Percent Viable Cells (Granulocytes [1]; 24 h, 0.25 μM DBT): 95±3%
Percent Viable Cells (Granulocytes [1]; 24 h, 0.5 μM DBT): 94±3%
Percent Viable Cells (Granulocytes [1]; 24 h, 1 μM DBT): 94±2%
Percent Viable Cells (Granulocytes [1]; 24 h, 2.5 μM DBT): 92±3%
Percent Viable Cells (Granulocytes [1]; 24 h, 5 μM DBT): 92±2%
Percent Viable Cells (Granulocytes [1]; 48 h, 0.05 μM DBT): 93±4%
Percent Viable Cells (Granulocytes [1]; 48 h, 0.1 μM DBT): 95±3%
Percent Viable Cells (Granulocytes [1]; 48 h, 0.25 μM DBT): 92±5%
Percent Viable Cells (Granulocytes [1]; 48 h, 0.5 μM DBT): 94±3%
Percent Viable Cells (Granulocytes [1]; 48 h, 1 μM DBT): 95±2%
Percent Viable Cells (Granulocytes [1]; 48 h, 2.5 μM DBT): 72±10 %
Percent Viable Cells (Granulocytes [1]; 48 h, 5 μM DBT): 73±17%
Percent Viable Cells (Granulocytes [1]; 6 day, 0.05 μM DBT): 51±18%
Percent Viable Cells (Granulocytes [1]; 6 day, 0.1 μM DBT): 65±22%
Percent Viable Cells (Granulocytes [1]; 6 day, 0.25 μM DBT): 55±33%
Percent Viable Cells (Granulocytes [1]; 6 day, 0.5 μM DBT): 50±5%
Percent Viable Cells (Granulocytes [1]; 6 day, 1 μM DBT): 57±9%
Percent Viable Cells (Granulocytes [1]; 6 day, 2.5 μM DBT): 34±8 %
Percent Viable Cells (Granulocytes [1]; 6 day, 5 μM DBT): 35±20%
effect on viability (Granulocytes [1]; granulocytes alone, 24 h, any of the DBT exposures): not affected
Secretion of IL-1β (Granulocytes [2]; 4 donors, 24 h, any of the conditions tested, limit of detection): ≤ 3 pg/mL
average of the maximum fold increase in IL-β secretion (Granulocytes [2]; 24 h, across donors): 3.7 fold
change in IL-1β secretion (Granulocytes [2]; 48 h, 0.25–5 μM DBT, cells from 3 of the 4 donors): increases
Interleukin 1 beta secreted (MD-PBMCs; 0.05 μM DBT + Caspase-1 inhibitor II 50 μM): 337 ± 7 pg/mL
Interleukin 1 beta secreted (MD-PBMCs; 0.05 μM DBT + U0126 50 μM): 1840 ± 95 pg/mL
